Measurements from ChEMBL document CHEMBL1781937, “Antioxydant activity of β-carboline derivatives in the LDL oxidation model” (2011).

How the values were obtained:
[1] = Antioxidant activity against copper-induced LDL-oxidation assessed as length of lag phase of oxidative procedure of LDL at 0.1 to 10 uM measured every 10 mins for 8 hrs by spectrophotometry relative to 5 uM of copper; type: functional
In short: (§1)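 Copper oxidation of LDL: LDL isolated by NaBr density ultracentrifugation (1.019–1.063 g/mL) and dialysed in 0.01 M PBS pH 7.4 under N2 at 4 °C. 20 µL of 16.6 µM CuSO4 is added to 160 µL LDL (125 µg protein/mL) with compound (0.1–10 µM) or PBS at 30 °C. A234 is read every 10 min for 8 h. R is the compound lag phase divided by the control lag phase.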

[2] = Antioxidant activity against copper-induced LDL-oxidation assessed as length of lag phase of oxidative procedure of LDL at 0.1 to 10 uM measured every 10 mins for 8 hrs by spectrophotometry relative to 1 uM of copper; type: functional; in short: as §1
[3] = Antioxidant activity against CuSO4-induced LDL-oxidation assessed as increase in lag phase of conjugated diene formation by 1.5 times measured every 10 mins for 8 hrs by spectrophotometry analysis
[4] = Antioxidant activity against APPH-induced LDL-oxidation assessed as length of lag phase of oxidative procedure of LDL at 0.1 to 10 uM measured every 10 mins for 8 hrs by spectrophotometry relative to 1 uM of APPH; type: functional
In short: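 AAPH oxidation of LDL: LDL isolated by NaBr density ultracentrifugation (1.019–1.063 g/mL) and dialysed in 0.01 M PBS pH 7.4 under N2 at 4 °C. 160 µL LDL (125 µg protein/mL) is mixed with 20 µL of 2 mM AAPH and compound (0.1–10 µM) at 30 °C. Conjugated dienes are read at 234 nm every 10 min for 8 h. R is the lag phase with compound divided by the control lag phase.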

[5] = Antioxidant activity in BAEC assessed as protection against air-oxidized LDL-induced cell death at 10 uM pretreated for 24 hrs before air-oxidized LDL challenge measured after 16 hrs by lactate dehydrogenase release assay (reference value: 22.76 +/- 1.53 %); type: functional, Bos taurus

Row | Compound | Activity [1] | Ratio [2] | ED50 [3] | Activity [4] | Activity [5]
1 | CCc1ccc2[nH]c3c(c2c1)CCNC3c1ccc(OC)c(OC)c1 (stereo not drawn) | 1.1 | 1 | 10 µM |  | 
2 | CCC(=O)N1CCc2c([nH]c3ccc(CC)cc23)C1c1cccc(OC)c1 (stereo not drawn) | 1.2 | 1 | 9 µM |  | 
3 | CCc1ccc2[nH]c3c(c2c1)CCN(C)C3c1cccc(OC)c1 (stereo not drawn) | 1.9 | 1 | 1 µM |  | 
4 | CCCN1CCc2c([nH]c3ccc(CC)cc23)C1c1ccc2c(c1)OCCO2 (stereo not drawn) | 1.2 | 1 | 9 µM |  | 
5 | CCc1ccc2[nH]c3c(c2c1)CCN(C(=O)OCc1ccccc1)C3c1cccc(OCc2ccccc2)c1 (stereo not drawn) | 1 | 1 | 10 µM |  | 
6 | CCc1ccc2[nH]c3c(c2c1)CCNC3c1cccc(O)c1 (stereo not drawn) | > 5 | 2.7 | < 0.1 µM | 2.6 | 13.31%
7 | CCCN1CCc2c([nH]c3ccc(CC)cc23)C1c1ccc(OC)c(OC)c1 (stereo not drawn) | 1.8 | 1.1 | 2 µM |  | 
8 | CCc1ccc2[nH]c3c(c2c1)CCNC3c1cccc(OCc2ccccc2)c1 (stereo not drawn) | 1.4 | 1 | 7 µM | 1 | 13.29%
9 | CCc1ccc2[nH]c3c(c2c1)CCNC3c1ccc2c(c1)OCCO2 (stereo not drawn) | 1.1 | 1 | 10 µM |  | 
10 | CCCN1CCc2c([nH]c3ccc(O)cc23)C1c1cccc(OC)c1 (stereo not drawn) | 3.2 | 1.9 | 0.2 µM | 2.1 | 14.02%
11 | CCCN1CCc2c([nH]c3ccc(CC)cc23)C1c1cccc(OC)c1 (stereo not drawn) | 1.6 | 1.2 | 4 µM |  | 15.32%
12 | CCCN1CCc2c([nH]c3ccc(CC)cc23)C1c1ccc(OCc2ccccc2)c(OCc2ccccc2)c1 (stereo not drawn) | 1.8 | 1.3 | 3 µM |  | 
13 | CCc1ccc2[nH]c3c(c2c1)CCNC3c1cc(OC)c(OC)c(OC)c1 (stereo not drawn) | 1.1 | 1 | 10 µM |  | 
14 | CCCCCCCCCN1CCc2c([nH]c3ccc(CC)cc23)C1c1cccc(OC)c1 (stereo not drawn) | 1.2 | 1 | 9 µM |  | 
15 | CCc1ccc2[nH]c3c(c2c1)CCNC3c1ccc(OC)c(OC)c1OC (stereo not drawn) | 1.2 | 1 | 9 µM |  | 
16 | CCc1ccc2[nH]c3c(c2c1)CCNC3c1ccccc1OC (stereo not drawn) | 1.4 | 1.2 | 7 µM |  | 

Row | Compound | Activity [1] | Ratio [2] | ED50 [3] | Activity [4] | Activity [5]
17 | CCCN1CCc2c([nH]c3ccc(CC)cc23)C1c1cccc(OCc2ccccc2)c1 (stereo not drawn) | 4.2 | 2.2 | 0.1 µM | 2.3 | 13.42%
18 | CCc1ccc2[nH]c3c(c2c1)CCNC3c1cc(C(C)(C)C)c(O)c(C(C)(C)C)c1 (stereo not drawn) | > 5 | 2.8 | < 0.1 µM | 2.7 | 13.26%
19 | CCCN1CCc2c([nH]c3ccc(CC)cc23)C1c1ccccc1OC (stereo not drawn) | 1.6 | 1 | 4 µM |  | 
20 | CCCCCN1CCc2c([nH]c3ccc(CC)cc23)C1c1cccc(OC)c1 (stereo not drawn) | 1.2 | 1 | 9 µM |  | 
21 | CCCN1CCc2c([nH]c3ccc(CC)cc23)C1c1ccc(O)c(O)c1 (stereo not drawn) | > 5 | 2.7 | < 0.1 µM | 2.7 | 13.19%
22 | CCCN1CCc2c([nH]c3ccc(OCc4ccccc4)cc23)C1c1cccc(OC)c1 (stereo not drawn) | 4.4 | 2.4 | 0.1 µM | 2.4 | 13.22%
23 | CCc1ccc2[nH]c3c(c2c1)CCNC3c1cccc(OC)c1 (stereo not drawn) | 1.2 | 1.1 | 9 µM |  | 
24 | CCc1ccc2[nH]c3c(c2c1)CCNC3c1ccc(OC)cc1 (stereo not drawn) | 1.2 | 1 | 9 µM |  | 
25 | CCc1ccc2[nH]c3c(c2c1)CCNC3c1ccc(O)c(O)c1 (stereo not drawn) | > 5 | 2.8 | < 0.1 µM | 2.6 | 13.3%
26 | COc1cccc(C2NCCc3c2[nH]c2ccc(OCc4ccccc4)cc32)c1 (stereo not drawn) | 1.5 | 1.1 | 5 µM |  | 
27 | CCc1ccc2[nH]c3c(c2c1)CCN(C(=O)OCc1ccccc1)C3c1ccc(OCc2ccccc2)c(OCc2ccccc2)c1 (stereo not drawn) | 1.3 | 1.1 | 8 µM |  | 
28 | CCc1ccc2[nH]c3c(c2c1)CCNC3c1ccc(OCc2ccccc2)c(OCc2ccccc2)c1 (stereo not drawn) | 1.4 | 1 | 7 µM | 1 | 
29 | CCCN1CCc2c([nH]c3ccc(CC)cc23)C1c1cc(C(C)(C)C)c(O)c(C(C)(C)C)c1 (stereo not drawn) | > 5 | 2.7 | < 0.1 µM | 2.6 | 13.21%
30 | CCCN1CCc2c([nH]c3ccc(CC)cc23)C1c1ccc(OC)cc1 (stereo not drawn) | 1.7 | 1 | 3 µM |  | 
31 | CCCN1CCc2c([nH]c3ccc(CC)cc23)C1c1cc(OC)c(OC)c(OC)c1 (stereo not drawn) | 1.8 | 1.2 | 2 µM |  | 
32 | CCCN1CCc2c([nH]c3ccc(CC)cc23)C1c1cccc(O)c1 (stereo not drawn) | > 5 | 2.8 | < 0.1 µM | 2.7 | 13.2%
